Experimental data reported in PubChem BioAssay AID488986 (Sanford-Burnham Center for Chemical Genomics, 2010).
Activity calls are given as the source filed them.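 Rule for the calls: active = mean EC50 below 10 µM; inactive = the rest.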

Target: Type-1 angiotensin II receptor (Homo sapiens) (UniProt P30556)
Assay: AGTR1 activation selectivity check – cell-based, CHO-K1 PathHunter, luminescence, set 2, selectivity assay for APJ agonist project, SAR follow-up (AID 488986)
Settings: CHO-K1 AGTR1 PathHunter beta-arrestin, 90 min
Outline: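 Assay system – CHO-K1 human AT1 beta-arrestin recruitment cells · Probe or stimulus – angiotensin II 1 µM final (positive control) · Compound – dose-response series, DMSO 1.32% final · Timing – cells overnight, compounds 90 min 25 °C, reagent 60 min · Measured by – beta-gal complementation luminescence · Control set – 1 µM angiotensin II as high control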

Chain of Type-1 angiotensin II receptor (Homo sapiens) (P30556 whole entry, looked up): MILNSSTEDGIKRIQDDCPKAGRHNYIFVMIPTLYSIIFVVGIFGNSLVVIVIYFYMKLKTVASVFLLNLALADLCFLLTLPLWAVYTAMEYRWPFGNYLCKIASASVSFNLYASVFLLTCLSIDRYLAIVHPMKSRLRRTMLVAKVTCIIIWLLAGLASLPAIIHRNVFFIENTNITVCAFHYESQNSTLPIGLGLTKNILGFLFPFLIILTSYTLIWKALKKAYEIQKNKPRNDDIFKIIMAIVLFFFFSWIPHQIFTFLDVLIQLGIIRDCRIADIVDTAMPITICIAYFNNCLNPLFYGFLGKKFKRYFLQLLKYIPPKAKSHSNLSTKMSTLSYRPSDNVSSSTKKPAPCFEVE

Structure (SMILES)	EC50
CCc1nnc(NC(=O)CSc2nc3cccnc3n2C2CCCCC2)s1	> 79 µM (inactive)
CCOc1cc2[nH]c(=S)n(CCN3CCCCC3CC)c(=O)c2cc1OCC (stereo not drawn)	> 79 µM (inactive)
CCN1C(=O)/C(=C/C=C2/Sc3ccccc3N2CC)SC1=S	> 79 µM (inactive)
CCOc1cc2[nH]c(=S)n(CCCC(=O)NCc3ccccn3)c(=O)c2cc1OCC	> 79 µM (inactive)
CCc1nnc(NC(=O)CSc2nc3cccnc3n2Cc2ccccc2)s1	> 79 µM (inactive)
CCCCN(C)CCn1c(=S)[nH]c2cc(OCC)c(OCC)cc2c1=O	> 79 µM (inactive)
CCN1C(=O)/C(=C/C=C2/SC(c3ccccc3)=C(c3ccccc3)N2CC)SC1=S	> 79 µM (inactive)
CCOc1cc2[nH]c(=S)n(CCN3CCC(C)CC3)c(=O)c2cc1OCC	> 79 µM (inactive)
Cc1cc(O)c(C2CCCCC2)cc1N=O	> 79 µM (inactive)

Other lines, results leading:

EC50	Structure (SMILES)
4.96 µM	CCN1C(c2ccccc2)=C(c2ccccc2)S/C1=C\C=C1/SC(=S)N(C)C1=O
> 79 µM (inactive)	CC1=CC(=O)C=C/C1=N/OS(=O)(=O)c1ccc(C)cc1
> 79 µM (inactive)	CC1=C/C(=N/OS(=O)(=O)c2ccccc2)C(C(C)C)=CC1=O
> 79 µM (inactive)	CC1=CC(=O)C(C2CCCCC2)=C/C1=N/OS(=O)(=O)c1ccccc1
> 79 µM (inactive)	CC1=CC(=O)C(C(C)(C)C)=C/C1=N/OS(=O)(=O)c1ccccc1
> 79 µM (inactive)	CC1=CC(=NOS(=O)(=O)c2ccccc2)C(C)=CC1=O
> 79 µM (inactive)	CC(C)C1=CC(=NOS(=O)(=O)c2ccccc2)C=C(C(C)C)C1=O
> 79 µM (inactive)	CCOc1ccc(S(=O)(=O)Nc2nc(-c3ccccc3)cs2)cc1
> 79 µM (inactive)	Cc1cc(C)n2nc3nc(N4CCCCC4)nc(-c4ccccc4)c3c2n1
